In paper PMC12393906 (Molecular Therapy, 2025):
Each block holds one compound with its values, some of them ahead of it.

How the values were obtained:
[1] = tested on: Mao-A; conditions: read-out: IC50 (Mao-A); cited from earlier work
[2] = tested on: lysine-specific demethylase 1; conditions: cited from earlier work
[3] = tested on: ERO1α; conditions: read-out: IC50 (ERO1α); cited from earlier work
[4] = target: ERO1α; conditions: read-out: KD (ERO1α); cited from earlier work
[5] = target: T1, Recombinant human ERO1α (Homo sapiens, UniProt Q96HE7); assay: fluorescence-based ERO1α activity assay; format: biochemical; conditions: 0.01–1 μM FAD
T1 sequence (Q96HE7 24-468): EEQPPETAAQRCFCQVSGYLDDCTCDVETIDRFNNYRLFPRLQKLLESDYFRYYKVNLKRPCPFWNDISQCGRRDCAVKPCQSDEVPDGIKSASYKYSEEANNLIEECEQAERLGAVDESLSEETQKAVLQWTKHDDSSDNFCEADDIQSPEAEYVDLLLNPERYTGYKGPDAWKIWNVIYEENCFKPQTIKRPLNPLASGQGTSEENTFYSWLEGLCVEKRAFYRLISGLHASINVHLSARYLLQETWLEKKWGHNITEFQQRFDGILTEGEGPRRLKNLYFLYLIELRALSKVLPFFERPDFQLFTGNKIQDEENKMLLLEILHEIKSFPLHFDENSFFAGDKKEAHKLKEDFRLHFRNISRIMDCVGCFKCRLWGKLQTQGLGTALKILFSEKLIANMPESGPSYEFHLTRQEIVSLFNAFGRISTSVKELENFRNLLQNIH

[6] = tested on: C57BL/6 mice; assay: Tail bleeding time and hemoglobin content; format: in vivo, mouse; conditions: iv 5 μg/g BW
[7] = tested on: C57BL/6 mice; assay: FeCl3-induced carotid arterial thrombosis; format: in vivo, mouse; conditions: iv 5 μg/g BW; 7% or 10% FeCl3
Summary of the method: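 Male and female mice, 8–12 weeks, were anaesthetised with ip ketamine/xylazine. A 2 × 2 mm filter disc carrying 1.2 μL of 7 or 10% FeCl3 was placed on the carotid artery for 2 min. Flow was monitored by Doppler flow meter. TTO was the time from disc removal to stable occlusion (no flow for 5 min).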

Compound: CN(C)c1ccc(/C=C2\Oc3cc(O)ccc3C2=O)cc1 [Compound T151742]
IC50 [1]: 1 µM | binding to lysine-specific demethylase 1 [2]: does not bind | IC50 [3]: 8.7 µM | Kd [4]: 31.4 µM

effect of exogenous FAD on ERO1α activity [5]: significantly increased ERO1α activity
Compound: Cc1cc2nc3c(=O)[nH]c(=O)nc-3n(C[C@H](O)[C@H](O)[C@H](O)COP(=O)(O)OP(=O)(O)OC[C@H]3O[C@@H](n4cnc5c(N)ncnc54)[C@H](O)[C@@H]3O)c2cc1C [FAD, flavin adenine dinucleotide]

tail bleeding times and blood loss [6]: markedly increased both
Compound: eptifibatide
time to occlusion (TTO) [7]: significantly prolonged TTO irrespective of the FeCl3 concentration
